# According to ChEMBL document CHEMBL4819122, “Novel 4-(piperazin-1-yl)quinolin-2(1H)-one bearing thiazoles with antiproliferative activity through VEGFR-2-TK inhibition” (Bioorg Med Chem, 2021):
# Calls of active or inactive are those of the source. The calls are words filed in the database; no cut-off is given here.
# Assays:
# SR = experiment: Cytotoxicity against human SR assessed as growth inhibition at 10 uM by NCI protocol relative to control; format: functional; conditions: read-out: GI
# How it was run: (§1)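 Run by the NCI under its standard protocol: one dose of 10 μM against a sixty-line panel from nine human tumour tissues. Result given as percent growth inhibition of treated cells relative to untreated cells.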
# A498 = experiment: Cytotoxicity against human A498 assessed as growth inhibition at 10 uM by NCI protocol relative to control; format: functional; conditions: read-out: GI
# How it was run: (§2)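 Run by NCI as a single-dose screen at 10 μM across the sixty-cell-line panel, which covers nine human tumour tissue types. The read-out is percent growth inhibition of treated cells relative to untreated cells.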
# UO-31 = experiment: Cytotoxicity against human UO31 assessed as growth inhibition at 10 uM by NCI protocol relative to control; format: functional; conditions: read-out: GI; how it was run: as §1
# T47D [1] = experiment: Induction of apoptosis in human T47D cells assessed as total apoptotic cells after 24 hrs by Annexin V-FITC/propidium iodide staining based flow cytometric analysis (reference value: 2.61 %); format: functional
# T47D [2] = experiment: Induction of cell cycle arrest in human T47D cells assessed as increase in accumulation at G0/G1 phase after 24 hrs by propidium iodide/Annexin V staining based FACScan flow cytometry(reference value: 52.59%); format: functional
# SF-539 = experiment: Cytotoxicity against human […] assessed as growth inhibition at 10 uM by NCI protocol relative to control; format: functional; conditions: read-out: GI; how it was run: as §2
# MOLT-4 = experiment: Cytotoxicity against human MOLT-4 assessed as growth inhibition at 10 uM by NCI protocol relative to control; format: functional; conditions: read-out: GI; how it was run: as §2
# CAKI-1 = experiment: Cytotoxicity against human Caki1 assessed as growth inhibition at 10 uM by NCI protocol relative to control; format: functional; conditions: read-out: GI; how it was run: as §2
# MDA-MB-468 = experiment: Cytotoxicity against human MDA-MB-468 assessed as growth inhibition at 10 uM by NCI protocol relative to control; format: functional; conditions: read-out: GI; how it was run: as §2
# T47D [3] = experiment: Induction of apoptosis in human T47D cells assessed as necrotic cells after 24 hrs by Annexin V-FITC/propidium iodide staining based flow cytometric analysis (reference value: 1.74%); format: functional
# MCF10 = experiment: Cytotoxicity against human MCF10 cells assessed as reduction in cell viability after 3 hrs by MTT assay; conditions: MCF10, 3 h
# T47D [4] = experiment: Induction of cell cycle arrest in human T47D cells assessed as increase in accumulation at S phase after 24 hrs by propidium iodide/Annexin V staining based FACScan flow cytometry(reference value: 34.62%); format: functional
# T47D [5] = experiment: Induction of apoptosis in human T47D cells assessed as late apoptotic cells after 24 hrs by Annexin V-FITC/propidium iodide staining based flow cytometric analysis (reference value: 0.21 %); format: functional
# IGROV-1 = experiment: Cytotoxicity against human IGROVI assessed as growth inhibition at 10 uM by NCI protocol relative to control; format: functional; conditions: read-out: GI; how it was run: as §2
# T47D [6] = experiment: Induction of cell cycle arrest in human T47D cells assessed as increase in accumulation at G2/M phase after 24 hrs by propidium iodide/Annexin V staining based FACScan flow cytometry(reference value: 12.79%); format: functional
# T47D [7] = experiment: Cytotoxicity against human T-47D assessed as growth inhibition at 10 uM by NCI protocol relative to control; format: functional; conditions: read-out: GI; how it was run: as §1
# HOP-92 = experiment: Cytotoxicity against human HOP-92 assessed as growth inhibition at 10 uM by NCI protocol relative to control; format: functional; conditions: read-out: GI; how it was run: as §2
# T47D [8] = experiment: Cytotoxicity against human T47D cells assessed as reduction in cell viability after 3 hrs by MTT assay
# EKVX = experiment: Cytotoxicity against human EKVX assessed as growth inhibition at 10 uM by NCI protocol relative to control; format: functional; conditions: read-out: GI; how it was run: as §2
# 786-0 = experiment: Cytotoxicity against human 786-0 assessed as growth inhibition at 10 uM by NCI protocol relative to control; format: functional; conditions: read-out: GI; how it was run: as §2
# T47D [9] = experiment: Induction of apoptosis in human T47D cells assessed as early apoptotic cells after 24 hrs by Annexin V-FITC/propidium iodide staining based flow cytometric analysis (reference value: 0.66 %); format: functional
# UACC-62 = experiment: Cytotoxicity against human UACC-62 assessed as growth inhibition at 10 uM by NCI protocol relative to control; format: functional; conditions: read-out: GI; how it was run: as §1
# T47D [10] = experiment: Induction of cell cycle arrest in human T47D cells assessed as increase in accumulation at pre G1 phase after 24 hrs by propidium iodide/Annexin V staining based FACScan flow cytometry(reference value: 2.61%); format: functional
# MDA-MB-435 = experiment: Cytotoxicity against human MDA-MB-435 assessed as growth inhibition at 10 uM by NCI protocol relative to control; format: functional, cell-based; how it was run: as §2
# HCT-116 = experiment: Cytotoxicity against human HCT-116 assessed as growth inhibition at 10 uM by NCI protocol relative to control; format: functional; conditions: read-out: GI; how it was run: as §2
smiles,measurement,setting,value
O=C(CN1CCN(c2cc(=O)[nH]c3ccc(F)cc23)CC1)Nc1nc(-c2ccccc2)cs1,inhibition of growth at 10 µM,SR,21.2%
same,inhibition of growth at 10 µM,A498,27.9%
same,inhibition of growth at 10 µM,UO-31,24.2%
same,Activity,T47D [1],43.05%
same,Activity,T47D [2],41.31%
same,inhibition of growth at 10 µM,SF-539,13.3%
same,inhibition of growth at 10 µM,MOLT-4,13.3%
same,inhibition of growth at 10 µM,CAKI-1,17.4%
same,inhibition of growth at 10 µM,MDA-MB-468,12.5%
same,Activity,T47D [3],12.86%
same,IC50,MCF10,39.4 µM
same,Activity,T47D [4],52.39%
same,Activity,T47D [5],27.88%
same,inhibition of growth at 10 µM,IGROV-1,16.1%
same,Activity,T47D [6],6.3%
same,inhibition of growth at 10 µM,T47D [7],29.6%
same,inhibition of growth at 10 µM,HOP-92,10.9%
same,IC50,T47D [8],7.2 µM
same,inhibition of growth at 10 µM,EKVX,14.6%
same,inhibition of growth at 10 µM,786-0,10.3%
same,Activity,T47D [9],2.31%
same,inhibition of growth at 10 µM,UACC-62,14.4%
same,Activity,T47D [10],43.05%
same,growth inhibition (GI),MDA-MB-435,inactive
same,inhibition of growth at 10 µM,HCT-116,16%
